Measurements: ChEMBL document CHEMBL3734757, “Discovery of novel quinoline-based mTOR inhibitors via introducing intra-molecular hydrogen bonding scaffold (iMHBS): The design, synthesis and biological evaluation” (Bioorg Med Chem, 2015)
The source made the active and inactive calls. The rule behind the calls is not given here.

Key:
[1] = tested on: MCF7; assay: cells; conditions: Homo sapiens, MCF7, 72 h
[2] = cells; conditions: Homo sapiens, HCT-116, 72 h
[3] = cells; conditions: Homo sapiens, PC-3, 72 h
[4] = target: T1, Phosphatidylinositol 4,5-bisphosphate 3-kinase catalytic subunit alpha isoform (Homo sapiens, UniProt P42336); assay: Inhibition of PI3Kalpha (unknown origin) after 1 hr by Kinase-Glo Luminescent assay
T1 sequence (P42336 whole entry, canonical isoform): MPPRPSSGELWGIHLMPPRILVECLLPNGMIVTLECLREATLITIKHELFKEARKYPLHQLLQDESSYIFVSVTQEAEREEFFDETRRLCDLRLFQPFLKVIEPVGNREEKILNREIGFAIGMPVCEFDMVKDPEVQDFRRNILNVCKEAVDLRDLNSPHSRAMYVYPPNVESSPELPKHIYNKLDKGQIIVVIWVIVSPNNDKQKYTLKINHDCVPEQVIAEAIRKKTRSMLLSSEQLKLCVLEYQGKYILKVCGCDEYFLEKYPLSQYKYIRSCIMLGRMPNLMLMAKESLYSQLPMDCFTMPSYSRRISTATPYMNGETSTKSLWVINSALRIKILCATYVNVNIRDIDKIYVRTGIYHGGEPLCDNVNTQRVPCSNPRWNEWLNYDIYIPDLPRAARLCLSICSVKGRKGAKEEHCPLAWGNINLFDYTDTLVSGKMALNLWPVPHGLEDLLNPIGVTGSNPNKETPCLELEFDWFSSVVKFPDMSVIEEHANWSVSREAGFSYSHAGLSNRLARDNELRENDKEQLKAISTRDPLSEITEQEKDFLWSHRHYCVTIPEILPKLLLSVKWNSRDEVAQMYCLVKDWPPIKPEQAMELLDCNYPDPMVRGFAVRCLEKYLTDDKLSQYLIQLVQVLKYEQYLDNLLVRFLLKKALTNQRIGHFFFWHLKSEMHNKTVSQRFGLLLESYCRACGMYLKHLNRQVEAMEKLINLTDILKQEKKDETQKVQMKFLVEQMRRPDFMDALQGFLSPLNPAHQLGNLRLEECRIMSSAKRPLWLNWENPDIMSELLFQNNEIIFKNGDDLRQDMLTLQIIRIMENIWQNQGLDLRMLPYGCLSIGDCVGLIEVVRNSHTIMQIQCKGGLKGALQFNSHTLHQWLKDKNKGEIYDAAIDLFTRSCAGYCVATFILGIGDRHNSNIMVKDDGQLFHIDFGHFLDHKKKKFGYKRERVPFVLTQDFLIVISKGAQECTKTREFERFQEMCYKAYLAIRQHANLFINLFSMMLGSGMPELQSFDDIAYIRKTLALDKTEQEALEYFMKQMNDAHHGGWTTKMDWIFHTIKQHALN

[5] = tested on: MCF7; assay: Inhibition of mTORC1/2 in human MCF7 cells assessed as downregulation of pAKT(Ser473) and pS6(Ser235) at 0.5 uM after 2 hrs by Western blot analysis; assay type: cell-based
[6] = target: Serine/threonine-protein kinase mTOR (Homo sapiens, UniProt P42345); assay: Inhibition of mTOR (unknown origin) using ULight-4E-BP1 peptide as substrate after 1 hr by lance ultra assay
[7] = tested on: MCF7; assay: Inhibition of mTORC2 in human MCF7 cells assessed as downregulation of pAKT(Ser473) at 0.1 uM after 2 hrs by Western blot analysis
[8] = target: T2, Phosphatidylinositol 4,5-bisphosphate 3-kinase catalytic subunit gamma isoform (Homo sapiens, UniProt P48736); assay: Inhibition of PI3Kgamma (unknown origin) after 1 hr by ADP-Glo Luminescent assay
Target sequence in this assay (P48736 whole entry, canonical isoform): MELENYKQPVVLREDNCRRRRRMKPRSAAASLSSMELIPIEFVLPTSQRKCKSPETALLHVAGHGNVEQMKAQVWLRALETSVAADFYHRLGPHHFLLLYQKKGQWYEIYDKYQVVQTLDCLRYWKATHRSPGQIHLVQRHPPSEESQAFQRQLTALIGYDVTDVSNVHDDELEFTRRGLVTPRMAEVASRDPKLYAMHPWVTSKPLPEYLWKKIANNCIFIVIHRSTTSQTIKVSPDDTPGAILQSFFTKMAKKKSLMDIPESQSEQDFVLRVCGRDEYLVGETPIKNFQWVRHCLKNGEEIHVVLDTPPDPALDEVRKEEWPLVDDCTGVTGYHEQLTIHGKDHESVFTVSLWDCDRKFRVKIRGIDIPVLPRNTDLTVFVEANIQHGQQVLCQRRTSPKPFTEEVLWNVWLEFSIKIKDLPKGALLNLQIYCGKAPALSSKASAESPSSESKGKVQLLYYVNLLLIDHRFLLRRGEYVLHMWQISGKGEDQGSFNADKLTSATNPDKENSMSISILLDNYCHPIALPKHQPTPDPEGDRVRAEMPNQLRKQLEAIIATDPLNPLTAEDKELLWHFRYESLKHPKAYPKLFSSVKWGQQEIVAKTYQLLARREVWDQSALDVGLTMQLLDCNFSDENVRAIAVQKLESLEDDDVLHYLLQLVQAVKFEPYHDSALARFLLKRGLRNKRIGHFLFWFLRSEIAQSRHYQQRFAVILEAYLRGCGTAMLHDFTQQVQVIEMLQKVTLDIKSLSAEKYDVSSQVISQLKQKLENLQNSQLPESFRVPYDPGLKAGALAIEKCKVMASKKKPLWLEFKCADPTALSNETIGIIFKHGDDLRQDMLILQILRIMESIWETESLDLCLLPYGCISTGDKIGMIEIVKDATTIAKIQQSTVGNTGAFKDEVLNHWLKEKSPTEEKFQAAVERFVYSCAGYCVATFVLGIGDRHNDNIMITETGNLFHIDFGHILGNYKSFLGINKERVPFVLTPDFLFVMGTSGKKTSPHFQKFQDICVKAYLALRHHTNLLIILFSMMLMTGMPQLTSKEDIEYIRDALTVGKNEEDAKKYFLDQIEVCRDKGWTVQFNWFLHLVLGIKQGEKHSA

[9] = target: T3, Phosphatidylinositol 4,5-bisphosphate 3-kinase catalytic subunit beta isoform (Homo sapiens, UniProt P42338); assay: Inhibition of PI3Kbeta (unknown origin) after 1 hr by ADP-Glo Luminescent assay
Procedure, shortened: (§1)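 Purchased PI3Kβ reaction run 1 h at room temperature. An aliquot was moved to a new plate and stopped with an equal volume of ADP-Glo reagent, equilibrated 40 min. Kinase detection reagent added, shaken 1 min, equilibrated 60 min, then luminescence read. Inhibition relative to DMSO (max) and no-enzyme (min) controls; IC50 from four-parameter Hill fit.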
Target sequence in this assay (P42338 whole entry, canonical isoform): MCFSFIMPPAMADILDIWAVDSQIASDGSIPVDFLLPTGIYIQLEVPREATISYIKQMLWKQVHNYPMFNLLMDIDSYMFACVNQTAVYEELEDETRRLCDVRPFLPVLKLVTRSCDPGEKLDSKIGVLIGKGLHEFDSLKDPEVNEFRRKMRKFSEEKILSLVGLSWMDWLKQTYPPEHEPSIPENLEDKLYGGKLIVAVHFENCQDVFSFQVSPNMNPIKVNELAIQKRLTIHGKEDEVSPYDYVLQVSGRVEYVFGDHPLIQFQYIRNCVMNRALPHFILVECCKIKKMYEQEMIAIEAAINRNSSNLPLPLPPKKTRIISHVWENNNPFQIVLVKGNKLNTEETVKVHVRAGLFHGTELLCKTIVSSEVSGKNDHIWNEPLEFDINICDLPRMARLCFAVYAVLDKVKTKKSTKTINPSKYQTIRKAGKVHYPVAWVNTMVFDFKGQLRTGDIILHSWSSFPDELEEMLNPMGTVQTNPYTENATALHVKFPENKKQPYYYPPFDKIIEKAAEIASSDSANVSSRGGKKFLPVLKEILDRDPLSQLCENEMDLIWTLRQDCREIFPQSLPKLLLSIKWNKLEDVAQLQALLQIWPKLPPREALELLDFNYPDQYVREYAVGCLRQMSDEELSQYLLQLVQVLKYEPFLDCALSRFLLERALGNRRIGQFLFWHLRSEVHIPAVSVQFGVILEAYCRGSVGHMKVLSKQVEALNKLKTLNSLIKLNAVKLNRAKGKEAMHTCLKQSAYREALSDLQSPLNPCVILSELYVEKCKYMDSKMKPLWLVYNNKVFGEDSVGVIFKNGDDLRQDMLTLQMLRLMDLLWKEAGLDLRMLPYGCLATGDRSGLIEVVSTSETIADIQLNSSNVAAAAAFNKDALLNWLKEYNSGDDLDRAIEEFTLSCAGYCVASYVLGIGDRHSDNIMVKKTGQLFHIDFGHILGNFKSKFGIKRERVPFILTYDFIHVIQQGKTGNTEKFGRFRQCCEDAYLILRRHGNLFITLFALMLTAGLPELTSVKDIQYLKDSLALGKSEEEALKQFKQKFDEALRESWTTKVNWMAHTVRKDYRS

[10] = target: T4, Phosphatidylinositol 4,5-bisphosphate 3-kinase catalytic subunit delta isoform (Homo sapiens, UniProt O00329); assay: Inhibition of PI3Kdelta (unknown origin) after 1 hr by ADP-Glo Luminescent assay
T4 sequence (O00329 whole entry): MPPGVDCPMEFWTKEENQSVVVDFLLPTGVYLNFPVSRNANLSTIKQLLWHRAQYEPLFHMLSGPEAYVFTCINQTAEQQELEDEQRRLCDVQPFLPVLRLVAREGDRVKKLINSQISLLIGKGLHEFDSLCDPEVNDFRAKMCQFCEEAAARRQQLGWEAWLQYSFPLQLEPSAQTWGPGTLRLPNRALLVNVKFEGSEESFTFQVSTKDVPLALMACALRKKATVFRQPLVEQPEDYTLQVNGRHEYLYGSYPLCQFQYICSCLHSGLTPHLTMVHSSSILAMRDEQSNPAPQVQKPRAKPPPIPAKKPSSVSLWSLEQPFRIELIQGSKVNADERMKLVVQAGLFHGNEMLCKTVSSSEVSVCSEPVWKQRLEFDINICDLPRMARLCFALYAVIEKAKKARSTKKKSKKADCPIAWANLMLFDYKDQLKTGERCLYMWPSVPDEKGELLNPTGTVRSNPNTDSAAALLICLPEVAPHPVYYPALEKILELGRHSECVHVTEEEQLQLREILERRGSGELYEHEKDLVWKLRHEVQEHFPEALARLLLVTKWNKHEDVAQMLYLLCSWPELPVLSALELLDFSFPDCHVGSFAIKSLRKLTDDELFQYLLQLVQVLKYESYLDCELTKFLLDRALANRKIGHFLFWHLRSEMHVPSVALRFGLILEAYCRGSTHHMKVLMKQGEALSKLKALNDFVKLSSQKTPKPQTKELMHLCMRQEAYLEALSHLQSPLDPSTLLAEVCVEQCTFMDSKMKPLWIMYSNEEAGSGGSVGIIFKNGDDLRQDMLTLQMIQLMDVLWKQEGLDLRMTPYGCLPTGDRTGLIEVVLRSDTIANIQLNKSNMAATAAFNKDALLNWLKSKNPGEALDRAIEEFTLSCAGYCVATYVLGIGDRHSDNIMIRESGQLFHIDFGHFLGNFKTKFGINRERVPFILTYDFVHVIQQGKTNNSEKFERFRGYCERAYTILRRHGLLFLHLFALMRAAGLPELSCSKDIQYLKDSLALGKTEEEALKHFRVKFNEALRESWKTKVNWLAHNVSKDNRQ

[11] = target: T5, Phosphatidylinositol 4,5-bisphosphate 3-kinase catalytic subunit delta isoform (Homo sapiens) (UniProt O00329); assay: Inhibition of PI3Kdelta (unknown origin) at 1 uM after 1 hr by ADP-Glo Luminescent assay
T5 sequence (whole entry): T4 sequence (O00329 whole entry)

[12] = target: T2, Phosphatidylinositol 4,5-bisphosphate 3-kinase catalytic subunit gamma isoform; assay: Inhibition of PI3Kgamma (unknown origin) at 1 uM after 1 hr by ADP-Glo Luminescent assay
Target sequence in this assay (P48736 whole entry, looked up, canonical isoform): as the sequence (P48736 whole entry, canonical isoform) above

[13] = Metabolic stability in simulated gastric fluid after 45 mins; assay type: ADME; conditions: simulated gi fluid, 0.75 h
[14] = Metabolic stability in human liver microsomes after 30 mins; assay type: ADME; conditions: read-out: Stability
[15] = target: T3, Phosphatidylinositol 4,5-bisphosphate 3-kinase catalytic subunit beta isoform; assay: Inhibition of PI3Kbeta (unknown origin) at 1 uM after 1 hr by ADP-Glo Luminescent assay
Procedure, shortened: as §1
Target sequence in this assay (P42338 whole entry, looked up, canonical isoform): as the sequence (P42338 whole entry, canonical isoform) above

[16] = Metabolic stability in simulated intestinal fluid after 45 mins; assay type: ADME; conditions: simulated gi fluid, 0.75 h
[17] = Metabolic stability in rat liver microsomes after 30 mins; assay type: ADME; conditions: read-out: Stability
[18] = target: T1, Phosphatidylinositol 4,5-bisphosphate 3-kinase catalytic subunit alpha isoform; assay: Inhibition of PI3Kalpha (unknown origin) at 1 uM after 1 hr by Kinase-Glo Luminescent assay
Procedure, shortened: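 Purchased PI3Kα in buffer of 50 mM HEPES pH 7.5, 3 mM MgCl2, 1 mM EDTA, 100 mM NaCl, 0.03% CHAPS, 2 mM DTT; substrate PIP2 plus ATP. Reaction 1 h at room temperature, stopped with Kinase-Glo reagent, 15 min equilibration, luminescence read. Percent inhibition from no-enzyme and DMSO controls; IC50 from four-parameter Hill fit.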

[19] = Metabolic stability in human liver microsomes after 60 mins; assay type: ADME; conditions: read-out: Stability
[20] = tested on: MCF7; assay: Inhibition of mTORC2 in human MCF7 cells assessed as downregulation of pAKT(Ser473) at 0.5 uM after 2 hrs by Western blot analysis; assay type: cell-based
[21] = target: mTORC1 (Homo sapiens) (UniProt P42345+Q8N122+Q9BVC4); conditions: MCF7, 0.5 uM
Chain of mTORC1 (Homo sapiens) (Q8N122 whole entry, looked up, other chains not shown): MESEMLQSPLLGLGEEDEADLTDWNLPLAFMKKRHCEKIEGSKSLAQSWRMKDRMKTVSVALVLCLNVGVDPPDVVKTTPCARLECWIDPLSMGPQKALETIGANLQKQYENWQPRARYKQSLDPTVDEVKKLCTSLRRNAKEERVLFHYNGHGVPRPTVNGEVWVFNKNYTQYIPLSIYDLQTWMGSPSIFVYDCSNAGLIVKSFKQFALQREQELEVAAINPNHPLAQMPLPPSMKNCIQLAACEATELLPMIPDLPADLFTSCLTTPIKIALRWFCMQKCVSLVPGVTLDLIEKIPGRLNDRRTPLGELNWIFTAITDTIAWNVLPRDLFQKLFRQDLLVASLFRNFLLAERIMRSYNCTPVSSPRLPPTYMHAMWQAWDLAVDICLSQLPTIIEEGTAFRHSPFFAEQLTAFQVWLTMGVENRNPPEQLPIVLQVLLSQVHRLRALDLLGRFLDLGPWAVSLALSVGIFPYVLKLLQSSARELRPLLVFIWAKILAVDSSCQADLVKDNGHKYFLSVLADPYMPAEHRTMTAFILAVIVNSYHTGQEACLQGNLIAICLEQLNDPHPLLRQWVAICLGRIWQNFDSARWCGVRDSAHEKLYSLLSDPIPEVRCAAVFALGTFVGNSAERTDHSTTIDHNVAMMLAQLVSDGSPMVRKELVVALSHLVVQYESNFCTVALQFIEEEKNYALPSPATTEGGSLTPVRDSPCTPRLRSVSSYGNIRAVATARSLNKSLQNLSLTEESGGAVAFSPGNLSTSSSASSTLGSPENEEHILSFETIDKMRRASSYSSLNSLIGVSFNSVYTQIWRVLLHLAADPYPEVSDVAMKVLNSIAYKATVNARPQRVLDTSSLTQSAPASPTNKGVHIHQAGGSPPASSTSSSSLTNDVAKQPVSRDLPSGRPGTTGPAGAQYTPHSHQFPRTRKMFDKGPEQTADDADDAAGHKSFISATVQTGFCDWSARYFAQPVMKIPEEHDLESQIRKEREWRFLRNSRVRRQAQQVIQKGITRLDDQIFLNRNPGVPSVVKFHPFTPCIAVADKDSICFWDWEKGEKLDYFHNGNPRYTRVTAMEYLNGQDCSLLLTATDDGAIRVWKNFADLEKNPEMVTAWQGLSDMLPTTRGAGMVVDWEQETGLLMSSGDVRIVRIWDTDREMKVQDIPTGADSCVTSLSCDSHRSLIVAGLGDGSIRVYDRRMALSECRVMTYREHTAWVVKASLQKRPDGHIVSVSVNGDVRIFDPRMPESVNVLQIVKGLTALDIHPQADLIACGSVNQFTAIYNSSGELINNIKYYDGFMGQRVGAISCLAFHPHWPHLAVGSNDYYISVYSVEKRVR
Chain of mTORC1 (Homo sapiens) (Q9BVC4 whole entry, looked up, other chains not shown): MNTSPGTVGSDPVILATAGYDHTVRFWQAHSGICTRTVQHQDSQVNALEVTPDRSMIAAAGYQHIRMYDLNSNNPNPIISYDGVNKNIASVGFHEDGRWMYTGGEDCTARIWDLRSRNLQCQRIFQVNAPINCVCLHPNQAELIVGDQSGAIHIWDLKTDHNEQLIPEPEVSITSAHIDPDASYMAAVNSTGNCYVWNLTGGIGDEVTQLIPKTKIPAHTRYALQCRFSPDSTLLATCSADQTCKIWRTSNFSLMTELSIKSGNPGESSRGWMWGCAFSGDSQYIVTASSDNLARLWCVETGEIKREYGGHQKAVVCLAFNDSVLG

IC50 [1] | IC50 [2] | IC50 [3] | SMILES | other results
440 nM | 970 nM | 990 nM | CN1CCN(CC(=O)N2CCN(c3ccc(Nc4c(C(N)=O)cnc5ccc(-c6cnc7ccccc7c6)cc45)cc3C(F)(F)F)CC2)CC1 | 
1250 nM | 17300 nM | > 50000 nM | Cn1nccc1-c1ccc2ncc(C(N)=O)c(Nc3ccc(C(C)(C)C#N)cc3)c2c1 | 
440 nM | 1290 nM | 3900 nM | CC(=O)N1CCN(c2ccc(Nc3c(C(N)=O)cnc4ccc(-c5cnc6ccccc6c5)cc34)cc2C(F)(F)F)CC1 | IC50 [4]: 2430 nM; inhibition [5]: Active; IC50 [6]: 31 nM; inhibition [7]: Active; IC50 [8]: 939 nM; IC50 [9]: > 5000 nM; IC50 [10]: > 5000 nM
570 nM | 2400 nM | 1460 nM | CCC(=O)N1CCN(c2ccc(Nc3c(C(N)=O)cnc4ccc(-c5ccc(N)nc5)cc34)cc2C(F)(F)F)CC1 | 
360 nM | 1000 nM | 3730 nM | CS(=O)(=O)N1CCN(c2ccc(Nc3c(C(N)=O)cnc4ccc(-c5cnc6ccccc6c5)cc34)cc2C(F)(F)F)CC1 | 
600 nM | 3170 nM | 6390 nM | NC(=O)c1cnc2ccc(-c3cnc4ccccc4c3)cc2c1Nc1cccc(C(F)(F)F)c1 | 
520 nM | 670 nM | 830 nM | CC(C)(C#N)c1ccc(Nc2c(C(N)=O)cnc3ccc(-c4ccc(N)nc4)cc23)cc1 | 
2690 nM | 14700 nM | 7080 nM | Cn1nccc1-c1ccc2ncc(C(N)=O)c(Nc3ccc(N4CCN(S(C)(=O)=O)CC4)c(C(F)(F)F)c3)c2c1 | 
 |  |  | O=C(NC1CC1)c1cnc2ccc(-c3cnc4ccccc4c3)cc2c1Nc1ccc(N2CCNCC2)c(C(F)(F)F)c1 | IC50 [6]: > 3000 nM
1580 nM | 2570 nM | 1660 nM | COc1ccc(-c2ccc3ncc(C(N)=O)c(Nc4ccc(C(C)(C)C#N)cc4)c3c2)cn1 | 
50 nM | 200 nM | 210 nM | Cn1c(=O)n(-c2ccc(C(C)(C)C#N)cc2)c2c3cc(-c4cnc5ccccc5c4)ccc3ncc21 [DACTOLISIB] | 
240 nM | 460 nM | 610 nM | Cl.NC(=O)c1cnc2ccc(-c3cnc4ccccc4c3)cc2c1Nc1ccc(N2CCNCC2)c(C(F)(F)F)c1 | inhibition [11]: 16.7%; inhibition [12]: 6.7%; Stability [13]: Stable; remaining at 0.5 h [14]: 80%; inhibition [15]: 1%; Stability [16]: Stable; remaining at 0.5 h [17]: 50%; inhibition [18]: 32.3%; remaining at 1 h [19]: 73%
410 nM | 1830 nM | 1080 nM | NC(=O)c1cnc2ccc(-c3ccc(N)nc3)cc2c1Nc1cccc(C(F)(F)F)c1 | 
 |  |  | CO[C@H]1C[C@@H]2CC[C@@H](C)[C@@](O)(O2)C(=O)C(=O)N2CCCC[C@H]2C(=O)O[C@H]([C@H](C)C[C@@H]2CC[C@@H](O)[C@H](OC)C2)CC(=O)[C@H](C)/C=C(\C)[C@@H](O)[C@@H](OC)C(=O)[C@H](C)C[C@H](C)/C=C/C=C/C=C/1C | inhibition [20]: inactive; inhibition [21]: Active
780 nM | 2050 nM | 990 nM | COc1ccc(-c2ccc3ncc(C(N)=O)c(Nc4ccc(N5CCNCC5)c(C(F)(F)F)c4)c3c2)cn1 | 
1300 nM | 8730 nM | 7120 nM | CNC(=O)c1cnc2ccc(-c3cnc4ccccc4c3)cc2c1Nc1ccc(C(C)(C)C#N)cc1 | 
490 nM | 4660 nM | 1740 nM | CNC(=O)c1cnc2ccc(-c3ccc(N)nc3)cc2c1Nc1ccc(C(C)(C)C#N)cc1 | 
950 nM | 4560 nM | 2820 nM | CC(C)(C#N)c1ccc(Nc2c(C(N)=O)cnc3ccc(-c4cnc5ccccc5c4)cc23)cc1 | inhibition [12]: -2.4%; inhibition [15]: 10.3%; IC50 [6]: 33 nM; inhibition [18]: 26.9%
